Measured values: ChEMBL document CHEMBL4007435, “A Rational Design of a Selective Inhibitor for Kv1.1 Channels Prevalent in Demyelinated Nerves That Improves Their Impaired Axonal Conduction” (J Med Chem, 2017)
Calls of active or inactive are those of the source. No cut-off for these calls is given here.

Assays:
[1] = molecular target: T1, Potassium voltage-gated channel subfamily A member 1 (Homo sapiens, UniProt Q09470); assay: Inhibition of Kv1.1 (unknown origin)
[2] = molecular target: T2, Potassium voltage-gated channel subfamily A member 1 (Rattus norvegicus, UniProt P10499); assay: Inhibition of recombinant rat Kv1.1 expressed in HEK293 cells at -90 mV holding potential by whole cell patch clamp Qpatch method; type: cell-based
T2 sequence (P10499 whole entry): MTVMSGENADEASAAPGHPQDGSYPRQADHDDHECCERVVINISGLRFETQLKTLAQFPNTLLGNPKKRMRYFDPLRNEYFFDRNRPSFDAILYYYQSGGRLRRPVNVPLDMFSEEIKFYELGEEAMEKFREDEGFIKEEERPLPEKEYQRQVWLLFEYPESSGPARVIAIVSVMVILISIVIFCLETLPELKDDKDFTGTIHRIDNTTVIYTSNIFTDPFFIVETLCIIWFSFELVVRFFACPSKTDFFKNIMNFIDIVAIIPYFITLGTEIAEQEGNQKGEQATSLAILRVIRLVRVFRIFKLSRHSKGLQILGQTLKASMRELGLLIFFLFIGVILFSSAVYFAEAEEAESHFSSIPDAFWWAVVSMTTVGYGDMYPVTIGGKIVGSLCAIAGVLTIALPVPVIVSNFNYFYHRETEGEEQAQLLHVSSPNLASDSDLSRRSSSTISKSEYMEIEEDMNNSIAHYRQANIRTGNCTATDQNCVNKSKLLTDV
Summary of the method: (§1)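 HEK-293 cells carrying Kv1 channels, either stably expressed (Kv1.1, 1.2, 1.3, 1.4, 1.6, tandem Kv1.1 or 1.2 homotetramers) or transiently transfected (concatemers). Currents were recorded by automated whole-cell clamp with 2-3 MΩ pin-holes. Bath solution (mM): 135 NaCl, 5 KCl, 2 CaCl2, 2 MgCl2, 5 Hepes, 10 sucrose, pH 7.4. Holding potential was −90 mV, with steps to +20 mV for 300 ms. The 10 mM stocks were made in extracellular solution and diluted before use. The readout was steady-state current averaged after 200 ms, and peak current for Kv1.4.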

[3] = molecular target: Potassium voltage-gated channel subfamily A member 1 (Rattus norvegicus) (UniProt P10499); assay: Inhibition of recombinant rat Kv1.1 expressed in HEK293 cells at 10 uM at -90 mV holding potential by whole cell patch clamp Qpatch method relative to control; type: cell-based; summary of the method: as §1
Chain of Potassium voltage-gated channel subfamily A member 1 (Rattus norvegicus) (P10499 whole entry): as above

Kv1.6 = Kv1.6 (Rattus norvegicus, UniProt P17659); assay: Inhibition of recombinant rat Kv1.6 expressed in HEK293 cells at 10 uM at -90 mV holding potential by whole cell patch clamp Qpatch method relative to control; type: cell-based; conditions: HEK293 cells expressing recombinant rat Kv1.6; summary of the method: as §1
Chain of Kv1.6 (P17659 whole entry): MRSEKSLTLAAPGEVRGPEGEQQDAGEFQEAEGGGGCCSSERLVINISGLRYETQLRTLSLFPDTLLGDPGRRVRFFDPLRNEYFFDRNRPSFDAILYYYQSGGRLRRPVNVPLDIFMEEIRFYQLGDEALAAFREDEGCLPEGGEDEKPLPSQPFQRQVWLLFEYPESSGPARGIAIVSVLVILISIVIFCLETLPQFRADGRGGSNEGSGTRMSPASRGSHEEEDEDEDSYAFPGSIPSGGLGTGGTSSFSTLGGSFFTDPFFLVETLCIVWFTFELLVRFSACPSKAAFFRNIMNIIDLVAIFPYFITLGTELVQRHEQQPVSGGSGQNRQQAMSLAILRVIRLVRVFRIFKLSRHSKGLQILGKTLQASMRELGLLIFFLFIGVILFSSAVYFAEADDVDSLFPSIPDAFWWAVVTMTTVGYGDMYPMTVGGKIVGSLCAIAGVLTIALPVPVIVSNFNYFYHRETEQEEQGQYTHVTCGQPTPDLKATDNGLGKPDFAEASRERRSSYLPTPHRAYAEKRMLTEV

Kv1.2 = Kv1.2 (Rattus norvegicus, UniProt P63142); assay: Inhibition of recombinant rat Kv1.2 expressed in HEK293 cells at 10 uM at -90 mV holding potential by whole cell patch clamp Qpatch method relative to control; type: cell-based; conditions: HEK293 cells expressing recombinant rat Kv1.2; summary of the method: as §1
Chain of Kv1.2 (P63142 whole entry): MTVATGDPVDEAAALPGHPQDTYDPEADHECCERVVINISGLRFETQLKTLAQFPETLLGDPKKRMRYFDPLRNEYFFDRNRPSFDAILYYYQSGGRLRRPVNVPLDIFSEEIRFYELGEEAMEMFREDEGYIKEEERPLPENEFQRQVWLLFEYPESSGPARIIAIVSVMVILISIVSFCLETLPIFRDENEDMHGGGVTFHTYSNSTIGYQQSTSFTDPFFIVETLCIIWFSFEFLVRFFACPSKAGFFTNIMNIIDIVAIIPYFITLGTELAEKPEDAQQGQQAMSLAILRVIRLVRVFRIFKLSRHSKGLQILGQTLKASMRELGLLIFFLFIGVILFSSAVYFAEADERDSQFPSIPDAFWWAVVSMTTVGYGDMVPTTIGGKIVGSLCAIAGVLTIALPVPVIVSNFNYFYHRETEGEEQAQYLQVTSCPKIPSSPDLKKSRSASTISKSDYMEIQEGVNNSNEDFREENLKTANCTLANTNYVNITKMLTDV

Kv1.4 = Kv1.4 (Rattus norvegicus, UniProt P15385); assay: Inhibition of recombinant rat Kv1.4 expressed in HEK293 cells at 10 uM at -90 mV holding potential by whole cell patch clamp Qpatch method relative to control; type: cell-based; conditions: HEK293 cells expressing recombinant rat Kv1.4; summary of the method: as §1
Chain of Kv1.4 (P15385 whole entry): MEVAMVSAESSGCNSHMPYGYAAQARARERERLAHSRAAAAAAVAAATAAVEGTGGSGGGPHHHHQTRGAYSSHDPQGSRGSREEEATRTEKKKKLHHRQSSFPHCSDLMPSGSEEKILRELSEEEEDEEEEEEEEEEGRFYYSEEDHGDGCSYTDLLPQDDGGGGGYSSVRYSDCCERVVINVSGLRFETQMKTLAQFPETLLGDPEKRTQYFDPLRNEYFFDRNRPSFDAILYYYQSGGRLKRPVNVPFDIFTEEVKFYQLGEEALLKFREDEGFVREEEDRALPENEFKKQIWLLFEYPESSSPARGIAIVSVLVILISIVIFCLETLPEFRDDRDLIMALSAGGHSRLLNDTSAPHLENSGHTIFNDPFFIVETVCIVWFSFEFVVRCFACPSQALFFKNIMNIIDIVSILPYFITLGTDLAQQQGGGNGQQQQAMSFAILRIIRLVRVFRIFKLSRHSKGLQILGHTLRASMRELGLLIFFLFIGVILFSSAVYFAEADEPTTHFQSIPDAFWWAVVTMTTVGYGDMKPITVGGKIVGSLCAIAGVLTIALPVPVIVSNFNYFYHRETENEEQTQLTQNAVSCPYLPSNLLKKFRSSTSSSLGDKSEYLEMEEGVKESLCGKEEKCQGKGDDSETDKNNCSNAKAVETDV

[4] = molecular target: Potassium voltage-gated channel subfamily A member 3 (Rattus norvegicus) (UniProt P15384); assay: Inhibition of recombinant rat Kv1.3 expressed in HEK293 cells at 10 uM at -90 mV holding potential by whole cell patch clamp Qpatch method relative to control; type: cell-based; summary of the method: as §1
Chain of Potassium voltage-gated channel subfamily A member 3 (Rattus norvegicus) (P15384 whole entry): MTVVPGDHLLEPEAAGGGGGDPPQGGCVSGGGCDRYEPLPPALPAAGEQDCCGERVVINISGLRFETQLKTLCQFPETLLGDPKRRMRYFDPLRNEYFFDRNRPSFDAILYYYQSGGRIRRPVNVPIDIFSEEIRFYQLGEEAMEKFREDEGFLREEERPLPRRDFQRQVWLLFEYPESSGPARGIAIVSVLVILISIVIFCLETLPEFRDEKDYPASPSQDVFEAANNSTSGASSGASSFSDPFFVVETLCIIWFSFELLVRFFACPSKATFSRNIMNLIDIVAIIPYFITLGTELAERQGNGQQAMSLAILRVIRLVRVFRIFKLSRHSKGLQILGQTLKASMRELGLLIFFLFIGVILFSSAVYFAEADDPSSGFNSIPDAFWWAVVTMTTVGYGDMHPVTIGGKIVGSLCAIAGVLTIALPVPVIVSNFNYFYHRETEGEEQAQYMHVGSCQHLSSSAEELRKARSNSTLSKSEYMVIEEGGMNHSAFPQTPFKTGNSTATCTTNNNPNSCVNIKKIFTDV

HEK293 = assay: Phototoxicity against HEK293 cells under UV irradiation; type: cell-based; conditions: human
Mus musculus [5] = species on record: Mus musculus; assay: (§2) Neuroprotective activity against cuprizone-induced demyelination in C57BL/6J mouse corpus callosum assessed as improvement in neuronal conduction by measuring increase in amplitude of unmyelinated axon N2 wave at 10 uM relative to baseline; type: functional
Summary of the method: (§3)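 Male C57BL/6J mice (16 weeks old) fed chow with 0.2% cuprizone for 8 weeks (n = 7). Coronal slices (400 µm) containing hippocampus. CC stimulated monopolarly at 0.033 Hz (100 µs); extracellular field cAPs recorded on contralateral CC at 40–50% maximum response. After 10 min of stable baseline, compound applied at 1 or 10 µM from 10 mM aCSF stock. Mean ± SEM; n = animals.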

Mus musculus [6] = species on record: Mus musculus; assay: (§4) Neuroprotective activity against cuprizone-induced demyelination in C57BL/6J mouse corpus callosum assessed as improvement in neuronal conduction by measuring increase in amplitude of unmyelinated axon N2 wave at 1 uM relative to baseline; type: functional; summary of the method: as §3
[7] = Neurotoxicity in C57BL/6J mouse corpus callosum assessed as effect on amplitude of unmyelinated axon N2 wave at 10 uM relative to baseline; type: toxicity, tissue-based; conditions: ex_vivo
Summary of the method: as §3, with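 “kept on normal diet” for “fed chow with 0.2% cuprizone”, “5).” for “7).”, “µs);” for “µs); extracellular”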

[8] = Neurotoxicity in C57BL/6J mouse corpus callosum assessed as effect on amplitude of unmyelinated axon N2 wave at 1 uM relative to baseline; type: toxicity, tissue-based; conditions: ex_vivo
Summary of the method: as §3, with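 “kept on normal diet” for “fed chow with 0.2% cuprizone”, “5).” for “7).”, “µs);” for “µs); extracellular”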

[9] = molecular target: T3, Potassium voltage-gated channel subfamily A member 1/2 (Kv1.1/Kv1.2) (Rattus norvegicus) (UniProt P10499+P63142); assay: Inhibition of recombinant rat Kv1.2/1.1/1.2/1.1 expressed in HEK293 cells at 10 uM at -90 mV holding potential by whole cell patch clamp Qpatch method relative to control; type: cell-based; summary of the method: as §1
T3 sequence (P10499 whole entry, looked up): as the sequence (P10499 whole entry) above
T3 sequence (P63142 whole entry, looked up): as the sequence (P63142 whole entry) above

[10] = molecular target: Potassium voltage-gated channel subfamily A member 1 (Rattus norvegicus) (UniProt P10499); assay: Inhibition of recombinant rat Kv1.1 expressed in HEK293 cells assessed as shift of half maximal vale for activation at 10 uM at -90 mV holding potential by whole cell patch clamp Qpatch method; type: cell-based
[11] = molecular target: T3, Potassium voltage-gated channel subfamily A member 1/2 (Kv1.1/Kv1.2) (Rattus norvegicus); assay: Inhibition of recombinant rat Kv1.2/1.2/1.1/1.1 expressed in HEK293 cells at 10 uM at -90 mV holding potential by whole cell patch clamp Qpatch method relative to control; type: cell-based; summary of the method: as §1
[12] = as §2; type: functional; summary of the method: as §3
[13] = molecular target: T2, Potassium voltage-gated channel subfamily A member 1; assay: Inhibition of recombinant rat Kv(1.1)4 expressed in HEK293 cells at -90 mV holding potential by whole cell patch clamp Qpatch method; type: cell-based; summary of the method: as §1
[14] = molecular target: T4, Potassium voltage-gated channel subfamily A member 1/2 (Kv1.1/Kv1.2) (Rattus norvegicus, UniProt P10499+P63142); assay: Inhibition of recombinant rat Kv(1.1)2/Kv(1.2)2 expressed in HEK293 cells at -90 mV holding potential by whole cell patch clamp Qpatch method; type: cell-based; summary of the method: as §1
[15] = molecular target: T3, Potassium voltage-gated channel subfamily A member 1/2 (Kv1.1/Kv1.2) (Rattus norvegicus); assay: Inhibition of recombinant rat Kv1.1/1.1/1.2/1.2 expressed in HEK293 cells at 10 uM at -90 mV holding potential by whole cell patch clamp Qpatch method relative to control; type: cell-based; summary of the method: as §1
[16] = molecular target: Potassium voltage-gated channel subfamily A member 1 (Rattus norvegicus) (UniProt P10499); assay: Inhibition of recombinant rat Kv1.1 concatamer expressed in HEK293 cells assessed as time constant for activation of Kv1.1 channel current at -90 mV holding potential by whole cell patch clamp Qpatch method (reference value: 2.2 +/- 0.1 ms); type: cell-based
[17] = molecular target: Potassium voltage-gated channel subfamily A member 1 (Rattus norvegicus) (UniProt P10499); assay: Inhibition of recombinant rat Kv1.1 expressed in HEK293 cells assessed as time constant for activation of Kv1.1 channel current at 10 uM at -90 mV holding potential by whole cell patch clamp Qpatch method (reference value: 1.9 +/- 0.15 ms); type: cell-based
[18] = molecular target: T3, Potassium voltage-gated channel subfamily A member 1/2 (Kv1.1/Kv1.2) (Rattus norvegicus); assay: Inhibition of recombinant rat Kv(1.1)2/Kv(1.2)2 expressed in HEK293 cells assessed as time constant for activation of Kv1.1 channel current at 10 uM at -90 mV holding potential by whole cell patch clamp Qpatch method (reference value: 2.8 +/- 0.4 ms); type: cell-based
[19] = as §4; type: functional; summary of the method: as §3
[20] = molecular target: T4, Potassium voltage-gated channel subfamily A member 1/2 (Kv1.1/Kv1.2); assay: Inhibition of recombinant rat Kv1.1/Kv(1.2)3 expressed in HEK293 cells at -90 mV holding potential by whole cell patch clamp Qpatch method; type: cell-based; summary of the method: as §1
[21] = molecular target: T3, Potassium voltage-gated channel subfamily A member 1/2 (Kv1.1/Kv1.2) (Rattus norvegicus); assay: Inhibition of recombinant rat Kv(1.1)3/Kv1.2 expressed in HEK293 cells assessed as time constant for activation of Kv1.1 channel current at 10 uM at -90 mV holding potential by whole cell patch clamp Qpatch method (reference value: 3.1 +/- 0.2 ms); type: cell-based
[22] = Partition coefficient, logP of the compound; type: physicochemical; conditions: octanol/water
[23] = molecular target: Potassium voltage-gated channel subfamily A member 2 (Rattus norvegicus, UniProt P63142); assay: Inhibition of recombinant rat Kv1.2(4) expressed in HEK293 cells at -90 mV holding potential by whole cell patch clamp Qpatch method; type: cell-based; summary of the method: as §1
Chain of Potassium voltage-gated channel subfamily A member 2 (P63142 whole entry): as above

[24] = molecular target: T1, Potassium voltage-gated channel subfamily A member 1; assay: Inhibition of Kv1.1 (unknown origin) expressed in HEK293 cells by whole cell patch clamp Qpatch method; type: cell-based; summary of the method: as §1
[25] = molecular target: T4, Potassium voltage-gated channel subfamily A member 1/2 (Kv1.1/Kv1.2); assay: Inhibition of recombinant rat Kv(1.1)3/Kv1.2 expressed in HEK293 cells at -90 mV holding potential by whole cell patch clamp Qpatch method; type: cell-based; summary of the method: as §1

T1 sequence (Q09470 whole entry): as the sequence (P10499 whole entry) above, with A9V, I202V, T213N, I449M, A471V, G476A, A480T, T481A, D482N counted along it

O=C(NCC1CCCCN1)c1cc(OCC(F)(F)F)ccc1OCC(F)(F)F (stereo not drawn) [FLECAINIDE]
IC50 [1]: 209 µM

CC(C)(C)OC(=O)NCCNC(=O)c1ccc(-c2c3nc(c(-c4ccc(C(=O)NCCNC(=O)OC(C)(C)C)cc4)c4ccc([nH]4)c(-c4ccc(C(=O)NCCNC(=O)OC(C)(C)C)cc4)c4nc(c(-c5ccc(C(=O)NCCNC(=O)OC(C)(C)C)cc5)c5ccc2[nH]5)C=C4)C=C3)cc1
IC50 [2]: 13 µM

Cc1ccc(C(c2ccc(C)cc2)(c2ccc(C(=O)NCCCCN)[nH]2)c2ccc(C(=O)NCCCCN)[nH]2)cc1.Cl.Cl
inhibition [3]: 8%
inhibition at 10 µM (Kv1.6): 4%
inhibition at 10 µM (Kv1.2): 3%
inhibition at 10 µM (Kv1.4): 3%
inhibition [4]: 8%
Activity (HEK293): Non-Toxic

Nc1ccncc1 [DALFAMPRIDINE]
Activity (Mus musculus [5]): inactive
Activity (Mus musculus [6]): inactive
Activity [7]: 105.7%
Activity [8]: 105.3%

COc1ccc([C@@H]2Sc3ccccc3N(CCN(C)C)C(=O)[C@@H]2OC(C)=O)cc1 [DILTIAZEM]
IC50 [1]: 144 µM

CC[N+](CC)(CC)CC [TETRYLAMMONIUM]
IC50 [1]: 30 µM

COC(=O)C1=C(C)NC(C)=C(C(=O)OC)C1c1ccccc1[N+](=O)[O-] [NIFEDIPINE]
IC50 [1]: 96 µM

Cc1ccc(C(c2ccc(C)cc2)(c2ccc(C(=O)NCCCN)[nH]2)c2ccc(C(=O)NCCCN)[nH]2)cc1.Cl.Cl
inhibition [3]: 35%
inhibition at 10 µM (Kv1.6): 5%
inhibition at 10 µM (Kv1.2): 6%
inhibition at 10 µM (Kv1.4): 16%
inhibition [4]: 32%
Activity (HEK293): Non-Toxic

Cc1ccc(C(c2ccc(C)cc2)(c2ccc(C(=O)NCCN)[nH]2)c2ccc(C(=O)NCCN)[nH]2)cc1.Cl.Cl
inhibition [9]: 15%
V1/2 [10]: 40 mV
inhibition [3]: 40%
inhibition [11]: 15%
Activity [12]: 127.8%
inhibition at 10 µM (Kv1.6): 1%
IC50 [13]: 14 µM
inhibition at 10 µM (Kv1.2): 1%
IC50 [14]: 57 µM
inhibition at 10 µM (Kv1.4): 5%
inhibition [15]: 13%
TIME [16]: 5.42e-06 h
TIME [17]: 5.64e-06 h
TIME [18]: 5e-06 h
Activity [19]: 108.2%
IC50 [20]: > 100 µM
inhibition [4]: 15%
IC50 [2]: 16 µM
TIME [21]: 3.89e-06 h
Activity [7]: 102.6%
logP [22]: -1.05
IC50 [23]: > 100 µM
IC50 [24]: 16 µM
Activity (HEK293): Non-Toxic
Activity [8]: 100.9%
IC50 [25]: 54 µM

COc1cc(CNC(=O)CCCC/C=C/C(C)C)ccc1O [CAPSAICIN]
IC50 [1]: 29 µM
